Assay results from ChEMBL document CHEMBL1932980, “Structure-activity relationships of 2-amino-3-aroyl-4-[(4-arylpiperazin-1-yl)methyl]thiophenes. Part 2: Probing the influence of diverse substituents at the phenyl of the arylpiperazine moiety on allosteric enhancer activity at the A₁ adenosine receptor” (Bioorg Med Chem, 2012).

Experiments:
[1] = target: T1, Adenosine receptor A1 (Homo sapiens) (UniProt P30542); assay: Allosteric enhancer activity at recombinant human A1 adenosine receptor expressed in CHO cells assessed as change in forskolin-induced cAMP production at 0.01 uM after 6 mins by radioimmunoassay; assay type: functional, cell-based
T1 sequence (whole entry): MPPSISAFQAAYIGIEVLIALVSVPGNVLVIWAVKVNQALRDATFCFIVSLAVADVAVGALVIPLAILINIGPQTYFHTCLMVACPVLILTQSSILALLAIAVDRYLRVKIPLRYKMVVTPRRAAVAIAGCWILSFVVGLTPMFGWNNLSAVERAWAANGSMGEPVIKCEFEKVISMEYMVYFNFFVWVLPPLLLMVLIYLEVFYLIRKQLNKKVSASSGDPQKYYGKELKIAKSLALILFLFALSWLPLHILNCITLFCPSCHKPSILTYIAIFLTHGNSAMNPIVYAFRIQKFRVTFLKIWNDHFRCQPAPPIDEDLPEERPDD
Procedure, shortened: (§1)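 hA1CHO cells (about 8000 fmol/mg protein) thawed from low-passage stocks, grown in Ham's F-12 with 10% FBS and G-418, then plated 48 h. Test compound at 0.01, 0.1, 1 or 10 µM with CPA (0.05–0.1 nM) for 6 min at 36 °C. Stopped with HCl (final 50 mM). cAMP in acidified extracts measured by radioimmunoassay. Reference enhancer run in each experiment. Four experiments per concentration.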

[2] = target: T1, Adenosine receptor A1 (Homo sapiens); assay: Allosteric enhancer activity at recombinant human A1 adenosine receptor expressed in CHO cells assessed as change in forskolin-induced cAMP production at 0.1 uM after 6 mins by radioimmunoassay; assay type: functional, cell-based; procedure, shortened: as §1
[3] = target: T1, Adenosine receptor A1 (Homo sapiens); assay: Allosteric enhancer activity at recombinant human A1 adenosine receptor expressed in CHO cells assessed as change in forskolin-induced cAMP production at 1 uM after 6 mins by radioimmunoassay; assay type: functional, cell-based; procedure, shortened: as §1
[4] = target: T1, Adenosine receptor A1 (Homo sapiens); assay: Allosteric enhancer activity at recombinant human A1 adenosine receptor expressed in CHO cells assessed as change in forskolin-induced cAMP production at 10 uM after 6 mins by radioimmunoassay; assay type: functional, cell-based; procedure, shortened: as §1
[5] = target: T1, Adenosine receptor A1 (Homo sapiens); assay: Displacement of [3H]DPCPX from recombinant human A1 adenosine receptor expressed in CHO cells at 10 uM after 120 mins by scintillation counting; assay type: cell-based
Procedure, shortened: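 Membranes from hA1CHO cells incubated with 1 nM [3H]DPCPX in 50 mM Tris–HCl pH 7.4 at 25 °C for 120 min. Compound added from a 100-fold DMSO stock, so 1% DMSO final, also present in controls. Bound ligand separated on GF/B filters and counted by scintillation. Result given as % of control specific binding.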

[6] = target: Adenosine receptor A2a (Homo sapiens) (UniProt P29274); assay: Displacement of [3H]ZM241385 from recombinant human A2A adenosine receptor expressed in CHO cells at 10 uM after 60 mins by scintillation counting; assay type: cell-based
Sequence of Adenosine receptor A2a (Homo sapiens) (P29274 whole entry): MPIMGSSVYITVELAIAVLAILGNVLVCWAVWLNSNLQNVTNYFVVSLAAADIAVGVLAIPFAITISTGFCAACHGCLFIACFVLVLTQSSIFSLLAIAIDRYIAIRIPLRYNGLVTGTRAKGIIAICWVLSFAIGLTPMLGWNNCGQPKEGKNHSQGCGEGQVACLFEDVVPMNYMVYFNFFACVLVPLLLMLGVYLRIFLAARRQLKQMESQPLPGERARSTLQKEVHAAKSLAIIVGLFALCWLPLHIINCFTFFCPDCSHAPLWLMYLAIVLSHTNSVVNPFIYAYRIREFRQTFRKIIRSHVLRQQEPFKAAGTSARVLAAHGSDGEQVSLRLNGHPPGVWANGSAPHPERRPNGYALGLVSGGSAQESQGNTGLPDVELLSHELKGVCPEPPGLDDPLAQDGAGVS
Procedure, shortened: (§2)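 Membranes from hA2ACHO cells incubated with 1 nM [3H]ZM 241385 in 50 mM Tris–HCl, 10 mM MgCl2, pH 7.4 at 4 °C for 60 min. Compound added from a 100-fold DMSO stock, 1% DMSO final, also in controls. Separated by GF/B filtration and counted by scintillation. Result given as % of control specific binding.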

[7] = target: T2, Adenosine receptor A3 (Homo sapiens) (UniProt P0DMS8); assay: Displacement of [3H]MRE3008F20 from recombinant human A3 adenosine receptor expressed in CHO cells at 10 uM after 120 mins by scintillation counting; assay type: cell-based
T2 sequence (whole entry): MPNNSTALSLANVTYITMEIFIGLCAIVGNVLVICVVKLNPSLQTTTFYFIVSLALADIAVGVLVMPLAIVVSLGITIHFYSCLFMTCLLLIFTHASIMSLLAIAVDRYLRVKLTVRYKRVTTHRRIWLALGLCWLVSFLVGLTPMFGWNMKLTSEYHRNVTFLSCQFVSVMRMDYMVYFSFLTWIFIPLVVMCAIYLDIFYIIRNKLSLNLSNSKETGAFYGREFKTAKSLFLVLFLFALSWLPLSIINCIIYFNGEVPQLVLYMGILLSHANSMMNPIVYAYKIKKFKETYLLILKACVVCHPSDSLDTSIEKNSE
Procedure, shortened: as §2, with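 “from hA3CHO” for “from hA2ACHO”, “with 2” for “with 1”, “nM [3H]MRE 3008F20” for “nM [3H]ZM 241385”, “MgCl2, 1 mM EDTA,” for “MgCl2,”, “for 120” for “for 60”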

[8] = target: T1, Adenosine receptor A1 (Homo sapiens); assay: Binding affinity to recombinant human A1 adenosine receptor allosteric site expressed in CHO cells assessed as [3H]CCPA Bmax shift at 10 uM after 90 mins relative to control; assay type: cell-based
Procedure, shortened: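 Saturation binding of [3H]CCPA (0.05–20 nM) to hA1CHO membranes. Membranes pretreated with adenosine deaminase 3 UI/mL for 30 min at 37 °C. Run in triplicate, 90 min at 25 °C, in 50 mM Tris–HCl pH 7.4, with or without test compound at final 10 µM. Nonspecific binding taken with 1 µM R-PIA. Bmax fitted by LIGAND. Shift is the fold of Bmax increase over control.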

[9] = target: T1, Adenosine receptor A1 (Homo sapiens); assay: Binding affinity to recombinant human A1 adenosine receptor allosteric site expressed in CHO cells assessed as [3H]DPCPX Bmax shift at 10 uM after 90 mins relative to control; assay type: cell-based
Procedure, shortened: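 Saturation binding of [3H]DPCPX (0.05–20 nM) to hA1CHO membranes, run in triplicate, 90 min at 25 °C, in 50 mM Tris–HCl pH 7.4, with or without test compound at final 10 µM. Nonspecific binding taken with 1 µM DPCPX. KD and Bmax fitted by LIGAND. Shift is the fold of Bmax increase over control.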

[10] = target: T1, Adenosine receptor A1 (Homo sapiens); assay: Binding affinity to recombinant human A1 adenosine receptor allosteric site expressed in CHO cells assessed as potentiation of CCPA-induced [3H]DPCPX displacement at 10 uM after 90 mins relative to control; assay type: cell-based
Procedure, shortened: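 Competition of CCPA (0.01 nM–1 µM) against 1 nM [3H]DPCPX on hA1CHO membranes, run in triplicate, 90 min at 25 °C, in 50 mM Tris–HCl pH 7.4, with or without test compound at 10 µM. Nonspecific binding taken with 1 µM DPCPX. Ki by Cheng–Prusoff. Shift = Ki(CCPA)/Ki(CCPA + 10 µM compound).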

Row | SMILES | Activity [1] [%] | Activity [2] [%] | Activity [3] [%] | Activity [4] [%] | inhibition [5] [%] | inhibition [6] [%] | inhibition [7] [%] | fold change (FC) [8] | fold change (FC) [9] | fold change (FC) [10]
1 | Nc1scc(CN2CCN(c3cccc4ccccc34)CC2)c1C(=O)c1ccc(Cl)cc1 | 8.7 | 0 | 2.9 | -21 | 1 | 0 | 0 | 1.1 | 0.9 | 1.3
2 | Nc1scc(CN2CCN(c3c(F)cc(F)cc3F)CC2)c1C(=O)c1ccc(Cl)cc1 | 4.2 | -3.9 | -56 | -78 | 0 | 0 | 0 | 4.5 | 1 | 3.6
3 | Nc1scc(CN2CCC(c3ccc(Cl)cc3)CC2)c1C(=O)c1ccc(Cl)cc1 | 0 | -2.3 | -24 | -61 | 0 | 0 | 6 | 3.9 | 1 | 3.3
4 | Nc1scc(CN2CCN(c3cc(F)ccc3F)CC2)c1C(=O)c1ccc(Cl)cc1 | 3.1 | -13 | -59 | -80 | 1 | 0 | 2 | 4.7 | 1 | 3.8
5 | Nc1scc(CN2CCN(c3cccc(Cl)c3)CC2)c1C(=O)c1ccc(Cl)cc1 | -3.1 | -20 | -59 | -77 | 0 | 0 | 1 | 4.4 | 1 | 3.7
6 | Nc1scc(CN2CCN(c3ccc(F)c(Cl)c3)CC2)c1C(=O)c1ccc(Cl)cc1 | 4.2 | -21 | -60 | -78 | 0 | 0 | 0 | 7 | 1.1 | 5.5
7 | Nc1scc(CN2CCN(c3ccc(F)cc3Cl)CC2)c1C(=O)c1ccc(Cl)cc1 | 6.1 | -6.2 | -39 | -70 | 0 | 0 | 0 | 5.2 | 1.1 | 4.2
8 | Nc1scc(CN2CCN(c3ccncc3)CC2)c1C(=O)c1ccc(Cl)cc1 | -4 | 1.4 | -8.3 | -15 | 1 | 0 | 2 | 1.1 | 0.9 | 1.2
9 | Nc1scc(CN2CCN(c3ccccc3C(F)(F)F)CC2)c1C(=O)c1ccc(Cl)cc1 | 0 | -7.5 | -39 | -60 | 0 | 0 | 0 | 4.4 | 1 | 3.6
10 | Nc1scc(CN2CCN(C(=O)Cc3ccc(Cl)cc3)CC2)c1C(=O)c1ccc(Cl)cc1 | 2.1 | 0 | -8.1 | -42 | 1 | 0 | 0 | 1.5 | 0.9 | 1.5
